We go through eleven compounds from ChEMBL document CHEMBL5096186, “Design, Synthesis, and Biological Evaluation of Novel Pyrimido[4,5-b]indole Derivatives Against Gram-Negative Multidrug-Resistant Pathogens” (J Med Chem, 2021).

In brackets after ≈: the same amount, converted by molar mass. A value given as a limit tells only on which side of the number the result lay.

Usually MIC stands for the lowest concentration that inhibits growth of the organism. As usually defined, the IC50 is the concentration that inhibits the measured activity by half. A word on the inhibition: it is the drop in the measured response relative to a control, in per cent.

The subject of data set [1] is Escherichia coli. The data set is described as follows: Antibacterial activity against Escherichia coli ATCC 35218 strains 15 1 to 3 assessed as reduction in bacterial growth incubated for 18 to 20 hrs by CLSI based microdilution method. Particulars: time 18-20 hrs. Type of data set: functional. In outline:
(§1)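 CLSI broth microdilution. Compounds in DMSO (levofloxacin and meropenem in water), serial twofold dilutions in broth, 64 to 0.008 μg/mL. […] Results reported as MIC ranges across strains.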
(In general: Dilution methods test growth across graded concentrations, often in twofold steps.)

Data set [2] has as its system Staphylococcus epidermidis. Nature of the data set: Antibacterial activity against methicillin-sensitive Staphylococcus epidermidis strains 15 1 to 4 assessed as reduction in bacterial growth incubated for 18 to 20 hrs by CLSI based microdilution method. Type of data set: functional. The following applies: time 18-20 hrs. In outline: (§2)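 Broth microdilution per CLSI. Compounds dissolved in DMSO (levofloxacin and meropenem in water) as 64 μg/mL stock, then serial twofold dilutions in broth giving 64 to 0.008 μg/mL. […] Clinical isolates tested as several strains per group; racemic GP-1 served as positive control; values given as MIC ranges.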

Data set [3] has as its system Staphylococcus aureus. Nature of the data set: Antibacterial activity against methicillin-sensitive Staphylococcus aureus strains 15 1 to 4 assessed as reduction in bacterial growth incubated for 18 to 20 hrs by CLSI based microdilution method. The following applies: time 18-20 hrs. Type of data set: functional. In outline: as §2
Data set [4] relates to Escherichia coli. The data set is described as follows: Antibacterial activity against ESBL-producing Escherichia coli ATCC 35218 strains 15 1 to 3 assessed as reduction in bacterial growth incubated for 18 to 20 hrs by CLSI based microdilution method. The following applies: time 18-20 hrs. Type of data set: functional. In outline: as §1
The subject of data set [5] is Pseudomonas aeruginosa. Nature of the data set: Antibacterial activity against multidrug resistant Pseudomonas aeruginosa strains 15 1 to 3 assessed as reduction in bacterial growth incubated for 18 to 20 hrs by CLSI based microdilution method. Type of data set: functional. Particulars: time 18-20 hrs. In outline:
as §2

The test system of data set [6] is Klebsiella pneumoniae. Nature of the data set: Antibacterial activity agains wild type Klebsiella pneumoniae ATCC BAA-2470 assessed as reduction in bacterial growth incubated for 18 to 20 hrs by CLSI based microdilution method. Type of data set: functional. Particulars: time 18-20 hrs. Summed up:
as §2

The test system of data set [7] is Acinetobacter baumannii. Nature of the data set: Antibacterial activity against wild type Acinetobacter baumannii NCTC 13304 assessed as reduction in bacterial growth incubated for 18 to 20 hrs by CLSI based microdilution method. It counts as functional. The following applies: time 18-20 hrs. Summed up:
as §2

In data set [8] the test system is Escherichia coli. Nature of the data set: Antibacterial activity against multidrug resistant wild type Escherichia coli ATCC BAA-2340 assessed as reduction in bacterial growth incubated for 18 to 20 hrs by CLSI based microdilution method. Type of data set: functional. The following applies: time 18-20 hrs. Summed up:
as §2

In data set [9] the test system is Klebsiella pneumoniae. Nature of the data set: Antibacterial activity against KPC2-producing multidrug resistant Klebsiella pneumoniae assessed as reduction in bacterial growth incubated for 18 to 20 hrs by CLSI based microdilution method. Type of data set: functional. Particulars: time 18-20 hrs. In outline: as §2
In data set [10] the test system is Acinetobacter baumannii. The data set is described as follows: Antibacterial activity agains OXA23-producing multidrug resistant Acinetobacter baumannii assessed as reduction in bacterial growth incubated for 18 to 20 hrs by CLSI based microdilution method. It counts as functional. The following applies: time 18-20 hrs. In outline:
as §2

The subject of data set [11] is Escherichia coli. The data set is described as follows: Antibacterial activity against multidrug resistant wild type Escherichia coli NCTC 13353 assessed as reduction in bacterial growth incubated for 18 to 20 hrs by CLSI based microdilution method. Type of data set: functional. Particulars: time 18-20 hrs. In outline:
as §2

The test system of data set [12] is Pseudomonas aeruginosa. Nature of the data set: Antibacterial activity against wild type Pseudomonas aeruginosa ATCC 27853 assessed as reduction in bacterial growth incubated for 18 to 20 hrs by CLSI based microdilution method. Type of data set: functional. The following applies: time 18-20 hrs. Summed up:
as §1

Data set [13] has as its system Escherichia coli. Nature of the data set: Antibacterial activity against ESBL-producing multidrug resistant Escherichia coli assessed as reduction in bacterial growth incubated for 18 to 20 hrs by CLSI based microdilution method. Type of data set: functional. The following applies: time 18-20 hrs. Summed up:
as §2

In data set [14] the test system is Klebsiella pneumoniae. The data set is described as follows: Antibacterial activity agains wild type Klebsiella pneumoniae ATCC BAA-1705 assessed as reduction in bacterial growth incubated for 18 to 20 hrs by CLSI based microdilution method. The following applies: time 18-20 hrs. It counts as functional. Summed up:
as §1

Data set [15] has as its system Pseudomonas aeruginosa. The data set is described as follows: Antibacterial activity against IMP4-producing multidrug resistant Pseudomonas aeruginosa assessed as reduction in bacterial growth incubated for 18 to 20 hrs by CLSI based microdilution method. It counts as functional. Particulars: time 18-20 hrs. In outline: as §2
The target of data set [16] is Voltage-gated inwardly rectifying potassium channel KCNH2 (Homo sapiens, UniProt Q12809). Nature of the data set: Inhibition of hERG potassium channel assessed as […] at -80 mV holding potential incubated for 120 seconds by whole cell-automated voltage clamp analysis assay. Type of data set: toxicity. In outline:
(§3)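 Automated whole-cell patch clamp, holding potential −80 mV. Voltage protocol applied every 20 s. Baseline set with external solution containing 0.1% DMSO and stabilised 3 min. Compound applied until steady state, at least 3 min, then washout. Maximum tested concentration 40 μM, or 3 μM for cisapride as positive control.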
(hERG is a cardiac potassium channel; its block is linked to QT prolongation.)

Data set [17] relates to Staphylococcus aureus. Nature of the data set: Antibacterial activity against methicillin-resistant Staphylococcus aureus strains 15 1 to 4 assessed as reduction in bacterial growth incubated for 18 to 20 hrs by CLSI based microdilution method. It counts as functional. Particulars: time 18-20 hrs. In outline: as §2
The target of data set [18] is hERG (KCNH2) potassium channel (Homo sapiens, UniProt Q12809). The data set is described as follows: Inhibition of hERG potassium channel assessed as maximum inhibition rate at 40 uM at -80 mV holding potential incubated for 120 seconds by whole cell-automated voltage clamp analysis assay relative to control. It counts as toxicity. Particulars: time 120 sec. Summed up: as §3
Sequence of hERG (KCNH2) potassium channel (Q12809 whole entry): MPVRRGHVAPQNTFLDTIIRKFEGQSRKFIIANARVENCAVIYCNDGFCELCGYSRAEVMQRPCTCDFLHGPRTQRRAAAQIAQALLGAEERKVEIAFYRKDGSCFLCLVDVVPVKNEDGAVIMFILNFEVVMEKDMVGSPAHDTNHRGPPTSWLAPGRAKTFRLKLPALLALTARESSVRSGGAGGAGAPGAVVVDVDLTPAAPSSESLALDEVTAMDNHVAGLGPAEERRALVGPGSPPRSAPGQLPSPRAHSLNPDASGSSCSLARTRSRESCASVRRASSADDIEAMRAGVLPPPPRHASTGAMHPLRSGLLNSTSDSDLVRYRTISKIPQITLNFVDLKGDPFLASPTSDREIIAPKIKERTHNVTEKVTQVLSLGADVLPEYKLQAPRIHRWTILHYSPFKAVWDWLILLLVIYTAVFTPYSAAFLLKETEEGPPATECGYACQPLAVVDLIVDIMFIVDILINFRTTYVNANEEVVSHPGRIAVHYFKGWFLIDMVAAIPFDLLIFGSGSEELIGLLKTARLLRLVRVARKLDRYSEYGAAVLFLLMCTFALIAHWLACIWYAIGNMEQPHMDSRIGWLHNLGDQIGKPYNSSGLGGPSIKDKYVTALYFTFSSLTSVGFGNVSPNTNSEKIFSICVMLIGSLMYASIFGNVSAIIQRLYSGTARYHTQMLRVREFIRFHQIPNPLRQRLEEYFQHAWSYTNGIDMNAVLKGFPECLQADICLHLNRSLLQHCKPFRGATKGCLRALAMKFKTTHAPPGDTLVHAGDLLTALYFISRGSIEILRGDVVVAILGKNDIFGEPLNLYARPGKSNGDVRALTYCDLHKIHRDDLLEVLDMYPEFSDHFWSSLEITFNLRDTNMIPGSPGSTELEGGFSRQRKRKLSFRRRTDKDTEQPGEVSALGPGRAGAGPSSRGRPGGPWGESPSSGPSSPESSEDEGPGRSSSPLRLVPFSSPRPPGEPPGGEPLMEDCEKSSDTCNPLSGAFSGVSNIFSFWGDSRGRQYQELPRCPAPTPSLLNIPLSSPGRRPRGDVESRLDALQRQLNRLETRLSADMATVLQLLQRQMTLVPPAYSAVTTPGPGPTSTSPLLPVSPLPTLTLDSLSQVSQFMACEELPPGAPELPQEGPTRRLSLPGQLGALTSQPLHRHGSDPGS

Sequence of Voltage-gated inwardly rectifying potassium channel KCNH2 (Q12809 whole entry): as above

On to `CCC(CN)=C1CN(c2nc(NS(C)(=O)=O)nc3[nH]c4c(NC)cc(F)cc4c23)C1`, for which the MIC (with Escherichia coli [1]; in data set [2]; in the data set with Staphylococcus aureus [3]; in the data set on Escherichia coli [4]; in the data set with Pseudomonas aeruginosa [5]) was over 16 µg/mL in each case.

Regarding `[2H]C([2H])([2H])Nc1cc(F)cc2c1[nH]c1nc(Oc3cnc(C(C)O)nc3)nc(N3CC(=C(CC)CN)C3)c12` (stereo not given), the minimum inhibitory concentration (MIC) worked out at 8 µg/mL (≈ 16.6 µM) in the data set with Klebsiella pneumoniae [6]; 2 µg/mL (≈ 4.15 µM) in the data set on Acinetobacter baumannii [7]; 2 µg/mL (≈ 4.15 µM) in the data set with Escherichia coli [8]; 4 µg/mL (≈ 8.31 µM) in the data set on Klebsiella pneumoniae [9]; 2 µg/mL (≈ 4.15 µM) with Acinetobacter baumannii [10]; 1 µg/mL (≈ 2.08 µM) in the data set on Escherichia coli [11]. For the same compound, the MIC with Pseudomonas aeruginosa [12] amounted to 8 µg/mL (≈ 16.6 µM); with Escherichia coli [13], 4 µg/mL (≈ 8.31 µM); with Klebsiella pneumoniae [14], 8 µg/mL (≈ 16.6 µM); in the data set with Pseudomonas aeruginosa [15], 16 µg/mL (≈ 33.2 µM).

As for `CC(C)(O/N=C(\C(=O)N[C@@H]1C(=O)N2C(C(=O)[O-])=C(C[N+]3(CCNC(=O)c4ccc(O)c(O)c4Cl)CCCC3)CS[C@H]12)c1csc(N)n1)C(=O)O` [CEFIDEROCOL], the MIC in the data set with Klebsiella pneumoniae [6] is over 64 µg/mL; with Acinetobacter baumannii [7], 2 µg/mL (≈ 2.66 µM); in the data set with Escherichia coli [8], 4 µg/mL (≈ 5.32 µM); in the data set on Klebsiella pneumoniae [9], 2 µg/mL (≈ 2.66 µM); with Acinetobacter baumannii [10], 2 µg/mL (≈ 2.66 µM); in the data set on Escherichia coli [11] it was 4 µg/mL (≈ 5.32 µM). The minimum inhibitory concentration (MIC) in the data set with Pseudomonas aeruginosa [12] was 4 µg/mL (≈ 5.32 µM); with Escherichia coli [13] it was 0.25 µg/mL (≈ 0.332 µM); in the data set on Klebsiella pneumoniae [14], 32 µg/mL (≈ 42.5 µM); in the data set with Pseudomonas aeruginosa [15] it was 1 µg/mL (≈ 1.33 µM).

As to `CNc1cc(F)cc2c1[nH]c1nc(Oc3cnc(C)nc3)nc(N3CCC(=C(F)CN)CC3)c12`, the minimum inhibitory concentration (MIC) in the data set on Escherichia coli [1] is 0.06 µg/mL (≈ 0.129 µM); in [2], under 0.008 µg/mL; with Staphylococcus aureus [17], 0.015 µg/mL (≈ 0.0322 µM); in the data set on Staphylococcus aureus [3] it was 0.015 µg/mL (≈ 0.0322 µM); with Escherichia coli [4], 0.5 µg/mL (≈ 1.07 µM); in the data set on Pseudomonas aeruginosa [5], over 8 µg/mL. In addition, the IC50 in data set [16] is 18.4 µM. For the same compound, the inhibition at 2 min, 40 µM in [18] is 70.4%.

As for `CCC(CN)=C1CN(c2nc(S(C)(=O)=O)nc3[nH]c4c(NC)cc(F)cc4c23)C1`, the MIC (with Escherichia coli [1]; in data set [2]; in the data set with Staphylococcus aureus [3]; in the data set on Escherichia coli [4]; in the data set on Pseudomonas aeruginosa [5]) was over 16 µg/mL throughout.

On to `CCC(CN)=C1CN(c2nc(Sc3cnc(C)nc3)nc3[nH]c4c(NC)cc(F)cc4c23)C1`, for which the MIC was 0.5 µg/mL (≈ 1.08 µM) with Escherichia coli [1]; under 0.008 µg/mL in [2]; under 0.008 µg/mL with Staphylococcus aureus [17]; 0.008 µg/mL (≈ 0.0172 µM) in the data set with Staphylococcus aureus [3]; 1 µg/mL (≈ 2.15 µM) in the data set on Escherichia coli [4]; over 16 µg/mL in the data set on Pseudomonas aeruginosa [5].

Turning to `CNc1cc(F)cc2c1[nH]c1nc(Oc3cnc(C)nc3)nc(N3CC(=C(Cl)CN)C3)c12`, the MIC with Escherichia coli [1] is 0.25 µg/mL (≈ 0.55 µM); in data set [2], under 0.008 µg/mL; with Staphylococcus aureus [3], under 0.008 µg/mL; with Escherichia coli [4], 1 µg/mL (≈ 2.2 µM); in the data set on Pseudomonas aeruginosa [5], 8 µg/mL (≈ 17.6 µM). Besides, the 50% inhibitory concentration (IC50) in data set [16] was over 40 µM. Moreover, the inhibition at 2 min, 40 µM in data set [18] is 34.3%.

`CCC(CO)=C1CN(c2nc(Oc3cnc4ccnn4c3)nc3[nH]c4c(NC)cc(F)cc4c23)C1`: the MIC in the data set on Escherichia coli [1] and in the data set with Escherichia coli [4] was 0.25 µg/mL (≈ 0.527 µM) in each case.

`CNc1cc(F)cc2c1[nH]c1nc(Oc3cnc(C)nc3)nc(N3CC(=C(C)CN)C3)c12`: the MIC was 0.06 µg/mL (≈ 0.138 µM) with Escherichia coli [1]; under 0.008 µg/mL in data set [2]; under 0.008 µg/mL in the data set on Staphylococcus aureus [3]; 2 µg/mL (≈ 4.6 µM) with Escherichia coli [4]; over 4 µg/mL with Pseudomonas aeruginosa [5]. Further, the concentration for half-maximal inhibition (IC50) in [16] was over 40 µM. In [18], the inhibition at 2 min, 40 µM is 4.8%.

Turning to `C[C@@H](O)[C@H]1C(=O)N2C(C(=O)O)=C(S[C@@H]3CN[C@H](C(=O)N(C)C)C3)[C@H](C)[C@H]12` [MEROPENEM], the minimum inhibitory concentration (MIC) with Klebsiella pneumoniae [6] is 16 µg/mL (≈ 41.7 µM); with Acinetobacter baumannii [7] it was over 32 µg/mL; with Escherichia coli [8], 4 µg/mL (≈ 10.4 µM); in the data set with Klebsiella pneumoniae [9] it was at least 64 µg/mL; with Acinetobacter baumannii [10] it was over 32 µg/mL; with Escherichia coli [11], 0.06 µg/mL (≈ 0.156 µM). The MIC was determined as 1 µg/mL (≈ 2.61 µM) in the data set on Pseudomonas aeruginosa [12], 0.25 µg/mL (≈ 0.652 µM) in the data set on Escherichia coli [13], 16 µg/mL (≈ 41.7 µM) in the data set with Klebsiella pneumoniae [14] and 8 µg/mL (≈ 20.9 µM) with Pseudomonas aeruginosa [15].

`CNc1cc(F)cc2c1[nH]c1nc(Oc3cnc(C)nc3)nc(N3CC(=C(C)CO)C3)c12`: the minimum inhibitory concentration (MIC) with Escherichia coli [1] was 0.25 µg/mL (≈ 0.574 µM); in data set [2], under 0.03 µg/mL; in the data set on Staphylococcus aureus [3] it was under 0.03 µg/mL; in the data set with Escherichia coli [4], over 64 µg/mL; in the data set on Pseudomonas aeruginosa [5], over 64 µg/mL.
